Reference: ChEMBL document CHEMBL1130336, “Polyanion inhibitors of human immunodeficiency virus and other viruses. 6. Micelle-like anti-HIV polyanionic compounds based on a carbohydrate core” (J Med Chem, 1997)

Legend:
[1] = tested on: CEM-4; assay: Concentration required to reduce the viability of uninfected CEM-4 cells by 50%; type: functional; conditions: Homo sapiens
How it was run: (§1)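 Cytotoxicity in uninfected CEM-4 or MT-4 cells, measured as inhibition of cell growth. The value is the concentration that lowers viability by 50%.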

[2] = tested on: CEM-4; assay: Inhibitory concentration required to inhibit HIV-induced cytopathicity in CEM-4 cells by 50%; type: functional, cell-based; conditions: Homo sapiens
How it was run: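 CEM-4 cells infected with HIV-1 (strain HTLV-III_B/LAI). The end point is 50% inhibition of HIV-induced cytopathicity.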

[3] = tested on: E6SM; assay: Concentration required to reduce herpes simplex virus-2(Lyons) inducted cytopathicity by 50% (E6SM cells); type: functional, cell-based; conditions: Homo sapiens
How it was run: (§2)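 Virus was added in the presence of compound, and the cells were incubated until cytopathic effect was scored. The value is the concentration that reduces virus-induced CPE by 50%.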

[4] = tested on: E6SM; assay: Concentration required to reduce herpes simplex virus-1TK (McIntyre) inducted cytopathicity by 50% (E6SM cells); type: functional, cell-based; conditions: Homo sapiens; how it was run: as §2
[5] = tested on: E6SM; assay: Concentration required to reduce herpes simplex virus-2(196) inducted cytopathicity by 50% (E6SM cells); type: functional, cell-based; conditions: Homo sapiens; how it was run: as §2
[6] = tested on: HeLa; assay: Concentration required to reduce Coxsackie virus-inducted cytopathicity by 50% (HeLa cells); type: functional, cell-based; conditions: Homo sapiens
[7] = tested on: MT4; assay: Concentration required to inhibit human immunodeficiency virus-1 induced cytopathicity in MT-4 cells by 50%; type: functional, cell-based
How it was run: (§3)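 MT-4 cells infected with HIV-1 (strain HTLV-III_B/LAI) or HIV-2 (strain LAV_ROD). The end point is 50% inhibition of virus-induced cytopathicity.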

[8] = tested on: Vero; assay: Concentration required to reduce parainfluenza-3 virus-inducted cytopathicity by 50% (Vero cells); type: functional, cell-based; conditions: Chlorocebus sabaeus
[9] = tested on: Vero; assay: Concentration required to reduce Coxsackie virus-inducted cytopathicity by 50% (Vero cells); type: functional, cell-based; conditions: Chlorocebus sabaeus
[10] = tested on: HeLa; assay: Concentration required to cause a microscopically detectable alteration of normal Hela cell morphology; type: functional, cell-based; conditions: Homo sapiens
[11] = tested on: Human immunodeficiency virus 2; assay: Concentration required to inhibit by 50% human immunodeficiency virus-2 induced syncytium formation upon coculturing persistently HIV-infected HUT-78 cells with MOLT-4 cells; conditions: HUT-78, MOLT-4
[12] = tested on: MT4; assay: Concentration required to reduce the viability of uninfected MT-4 cells by 50%; type: functional; conditions: Homo sapiens; how it was run: as §1
[13] = tested on: HeLa; assay: Concentration required to reduce polio-1 virus-inducted cytopathicity by 50% (HeLa cells); type: functional, cell-based; conditions: Homo sapiens
[14] = tested on: E6SM; assay: Concentration required to reduce herpes simplex virus-2(G) inducted cytopathicity by 50% (E6SM cells); type: functional, cell-based; conditions: Homo sapiens; how it was run: as §2
[15] = tested on: Vero; assay: Concentration required to reduce Tacaribe virus-inducted cytopathicity by 50% (Vero cells); type: functional, cell-based; conditions: Chlorocebus sabaeus
[16] = tested on: Vero; assay: Concentration required to reduce sindbis virus-inducted cytopathicity by 50% (Vero cells); type: functional, cell-based; conditions: Chlorocebus sabaeus
[17] = tested on: Vero; assay: Concentration required to reduce forest virus-inducted cytopathicity by 50% (Vero cells); type: functional, cell-based; conditions: Chlorocebus sabaeus
[18] = tested on: E6SM; assay: Concentration required to reduce herpes simplex virus-1TK (VMW1837) inducted cytopathicity by 50% (E6SM cells); type: functional, cell-based; conditions: Homo sapiens; how it was run: as §2
[19] = tested on: Vero; assay: Concentration required to reduce reovirus-1 inducted cytopathicity by 50% (Vero cells); type: functional, cell-based; conditions: Chlorocebus sabaeus
[20] = tested on: Vero; assay: Concentration required to reduce Junin virus-inducted cytopathicity by 50% (Vero cells); type: functional, cell-based; conditions: Chlorocebus sabaeus
[21] = tested on: Vaccinia virus; assay: Concentration required to reduce vaccinia virus-inducted cytopathicity by 50% (E6SM cells); type: functional, organism-based, Orthopoxvirus vaccinia; conditions: Orthopoxvirus vaccinia, E6SM
[22] = tested on: Vero; assay: Concentration required to cause a microscopically detectable alteration of normal Vero cell morphology; type: functional, cell-based; conditions: Chlorocebus sabaeus
[23] = tested on: HEL; assay: Concentration required to inhibit HEL cell growth by 50%; type: functional, cell-based; conditions: Homo sapiens
[24] = tested on: E6SM; assay: Concentration required to reduce herpes simplex virus-1TK (KOS) inducted cytopathicity by 50% (E6SM cells); type: functional, cell-based; conditions: Homo sapiens; how it was run: as §2
[25] = tested on: E6SM; assay: Concentration required to cause a microscopically detectable alteration of normal E6SM cell morphology; type: functional, cell-based; conditions: Homo sapiens, read-out: IC50
How it was run: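 Minimum cytotoxic concentration, read microscopically as the level that causes a detectable alteration of normal cell morphology.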

[26] = tested on: E6SM; assay: Concentration required to reduce herpes simplex virus-1TK (F) inducted cytopathicity by 50% (E6SM cells); type: functional, cell-based; conditions: Homo sapiens; how it was run: as §2
[27] = tested on: MT4; assay: Concentration required to inhibit human immunodeficiency virus-2 induced cytopathicity in MT-4 cells by 50%; type: functional, cell-based; how it was run: as §3
[28] = tested on: HeLa; assay: Concentration required to reduce vesicular stomatitis virus-inducted cytopathicity by 50% (HeLa cells); type: functional, cell-based; conditions: Homo sapiens
[29] = tested on: Human immunodeficiency virus 1; assay: Concentration required to inhibit by 50% human immunodeficiency virus-1 induced syncytium formation upon coculturing persistently HIV-infected HUT-78 cells with MOLT-4 cells; type: functional, organism-based; conditions: Human immunodeficiency virus 1, MOLT-4
How it was run: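 MOLT-4 (clone 8) cells at 1 × 10^6 cells/mL, cocultured with an equal number of persistently infected HUT-78/HIV-1 or HUT-78/HIV-2 cells across a range of compound concentrations. Giant cells were counted under the microscope after 24 h of cocultivation. The value is the concentration giving 50% inhibition of syncytium formation.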

[30] = tested on: E6SM; assay: Concentration required to reduce herpes simplex virus-1TK( B2006) inducted cytopathicity by 50% (E6SM cells); type: functional, cell-based; conditions: Homo sapiens; how it was run: as §2
[31] = tested on: HEL; assay: Concentration required to reduce human cytomegalo virus(AD-169) inducted cytopathicity by 50% (HEL cells); type: functional, cell-based; how it was run: as §2
[32] = tested on: HEL; assay: Concentration required to reduce human cytomegalo virus(Davis) inducted cytopathicity by 50% (HEL cells); type: functional, cell-based; how it was run: as §2

Row | Structure (SMILES) | CC50 [1] [µM] | IC50 [2] [µM] | IC50 [6] [µM] | IC50 [7] [µM] | IC50 [8] [µM] | IC50 [9] [µM] | CC50 [12] [µM] | IC50 [14] [µM] | IC50 [15] [µM] | IC50 [16] [µM] | IC50 [18] [µM] | IC50 [19] [µM] | IC50 [20] [µM] | IC50 [21] [µM] | IC50 [22] [µM] | IC50 [23] [µM] | IC50 [24] [µM] | minimum cytotoxic concentration [25] [µM] | IC50 [27] [µM] | IC50 [28] [µM] | further results
1 | CO[C@H]1O[C@H](COCCCSCC(=O)O)[C@@H](OCCCSCC(=O)O)[C@@H](OCCCSCC(=O)O)[C@H]1OCCCSCC(=O)O | > 370 | > 370 | – | – | – | – | – | – | – | – | – | – | – | – | – | – | – | – | – | – | –
2 | O=C(O)CCSCCCOC[C@H]1O[C@@](COCCCSCCC(=O)O)(O[C@H]2O[C@H](COCCCSCCC(=O)O)[C@@H](OCCCSCCC(=O)O)[C@H](OCCCSCCC(=O)O)[C@H]2OCCCSCCC(=O)O)[C@@H](OCCCSCCC(=O)O)[C@@H]1OCCCSCCC(=O)O | > 59.3 | > 59.3 | > 119 | 29 | > 59 | > 59 | > 148 | > 237 | > 12 | > 59 | > 237 | > 59 | > 12 | > 237 | > 119 | > 30 | > 237 | > 237 | > 148 | > 119 | IC50 [3]: > 119 µM; IC50 [4]: > 237 µM; IC50 [5]: > 237 µM; IC50 [10]: > 119 µM; IC50 [11]: > 148 µM; IC50 [13]: > 119 µM; IC50 [17]: > 59 µM; IC50 [26]: > 237 µM; IC50 [29]: > 148 µM; IC50 [30]: > 237 µM
3 | CO[C@H]1O[C@H](COCCCSC(CC(=O)O)C(=O)O)[C@@H](OCCCSC(CC(=O)O)C(=O)O)[C@@H](OCCCSC(CC(=O)O)C(=O)O)[C@H]1OCCCSC(CC(=O)O)C(=O)O (stereo partly specified) | > 265 | 69 | – | – | – | – | – | – | – | – | – | – | – | – | – | – | – | – | – | – | –
4 | O=C(O)CC(SCCCOC[C@H]1O[C@@H](OCCCSC(CC(=O)O)C(=O)O)[C@H](OCCCSC(CC(=O)O)C(=O)O)[C@@H](OCCCSC(CC(=O)O)C(=O)O)[C@@H]1OCCCSC(CC(=O)O)C(=O)O)C(=O)O (stereo partly specified) | > 74 | > 74 | > 148 | 85.9 | > 148 | > 148 | > 185 | > 296 | > 37 | > 148 | > 296 | > 148 | > 37 | > 296 | > 148 | > 37 | > 296 | > 296 | > 185 | > 148 | IC50 [3]: > 296 µM; IC50 [4]: > 296 µM; IC50 [5]: > 296 µM; IC50 [31]: > 37 µM; IC50 [13]: > 148 µM; IC50 [32]: > 37 µM; IC50 [17]: > 148 µM; IC50 [26]: > 296 µM; IC50 [29]: > 185 µM; IC50 [30]: > 296 µM
5 | CO[C@H]1O[C@H](COCCCSCCC(=O)O)[C@@H](OCCCSCCC(=O)O)[C@@H](OCCCSCCC(=O)O)[C@H]1OCCCSCCC(=O)O | > 346 | > 346 | – | – | – | – | – | – | – | – | – | – | – | – | – | – | – | – | – | – | –
6 | O=C(O)CC(SCCCOC[C@H]1O[C@@H](O[C@H]2[C@H](OCCCSC(CC(=O)O)C(=O)O)[C@@H](OCCCSC(CC(=O)O)C(=O)O)[C@@H](OCCCSC(CC(=O)O)C(=O)O)O[C@@H]2COCCCSC(CC(=O)O)C(=O)O)[C@H](OCCCSC(CC(=O)O)C(=O)O)[C@@H](OCCCSC(CC(=O)O)C(=O)O)[C@@H]1OCCCSC(CC(=O)O)C(=O)O)C(=O)O (stereo partly specified) | – | – | > 181 | 0.37 | > 181 | > 181 | > 56.4 | 136 | > 22 | > 181 | > 181 | > 181 | > 22 | > 181 | > 181 | > 22 | 136 | > 181 | 4.47 | > 181 | IC50 [10]: > 181 µM; IC50 [31]: 6.3 µM; IC50 [11]: 54.2 µM; IC50 [32]: 3.6 µM; IC50 [29]: 3.61 µM; IC50 [30]: 68 µM
7 | O=C(O)CC(SCCCOC[C@H]1O[C@@H](O[C@H]2[C@H](OCCCSC(CC(=O)O)C(=O)O)[C@@H](OCCCSC(CC(=O)O)C(=O)O)C(OCCCSC(CC(=O)O)C(=O)O)O[C@@H]2COCCCSC(CC(=O)O)C(=O)O)[C@H](OCCCSC(CC(=O)O)C(=O)O)[C@@H](OCCCSC(CC(=O)O)C(=O)O)[C@@H]1OCCCSC(CC(=O)O)C(=O)O)C(=O)O (stereo partly specified) | – | – | > 181 | 0.04 | > 181 | > 181 | > 56.4 | > 45 | > 22 | > 181 | > 181 | > 181 | > 22 | > 181 | > 181 | > 22 | > 181 | > 181 | 4.17 | > 181 | IC50 [10]: > 181 µM; IC50 [31]: 1.4 µM; IC50 [11]: 54.2 µM; IC50 [32]: 0.4 µM; IC50 [29]: 1.8 µM; IC50 [30]: 45 µM
8 | O=C(O)CCSCCCOC[C@H]1O[C@@H](OCCCSCCC(=O)O)[C@H](OCCCSCCC(=O)O)[C@@H](OCCCSCCC(=O)O)[C@@H]1OCCCSCCC(=O)O | > 98 | > 98 | – | – | – | – | – | – | – | – | – | – | – | – | – | – | – | – | – | – | –
